Results as given in ChEMBL document CHEMBL4732136, “Synthesis, Tumor Specificity, and Photosensitizing Efficacy of Erlotinib-Conjugated Chlorins and Bacteriochlorins: Identification of a Highly Effective Candidate for Photodynamic Therapy of Cancer” (J Med Chem, 2021).

Experiments:
[1] = tested on: HN-85-1-3; test: Photodynamic therapy in human HN-85-1-3 cells assessed as induction of STAT3 cross-linking treated with compound followed by diode laser irradiation at 3 J/cm2 by immunoblot analysis; type: functional, cell-based
In short: (§1)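 Primary HN-85-1-3 tumor epithelial cells loaded with graded PS doses; uptake quantified by fluorescence before light. Dishes irradiated at 37°C with 665 nm diode laser, 6 mW/cm², 3 J/cm² total. Cells lysed in RIPA immediately after light; STAT3 crosslinking and EGFR analysed by SDS-PAGE immunoblot.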

[2] = Drug uptake in human HN-85-1-3 cells assessed as photoreactivation by measuring fluorescence when irradiated with diode laser at 3J/cm2 by inverted fluorescence microscopic analysis (reference value: 0 FU); type: cell-based; in short: as §1
[3] = Drug uptake in human HNT1 cells at 3.2 uM incubated for 30 mins in DMEM media with 10% FBS followed by […] in compound-free medium by inverted fluorescence microscopic analysis; type: ADME, cell-based; conditions: hnt1, 0.5 h, in the assay text read “in serum-free medium” for “in DMEM media with 10% FBS”
In short: (§2)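 Confluent HNT1 cultures (passage 116) given 3.2 μM PS for 30 min in serum-free medium, then 5 h in serum-containing medium with PS, then 15 h chase in serum medium without PS. Fluorescence recorded at 100X with varied camera exposures and quantified digitally; pixel signal normalized to time and cell number.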

[4] = Drug uptake in liver of SCID mouse xenografted with FaDu cells at 0.47 to 0.125 micromol/kg, iv pretreated with compound followed by light irradiation at a dose of 135 J/cm2 and 75 mW/cm2 and measured at 24 hrs by IVIS analysis; type: ADME, organism-based; conditions: in vivo, dose 0.47-0.125 µmol/kg
In short: (§3)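 Female SCID mice bearing FaDu tumors 4–5 mm in diameter, 3 per group. PS in 1% Tween80/5% dextrose given iv at 0.47, 0.25 or 0.125 μmol/kg. IVIS whole-body fluorescence imaged at several time points; average radiant efficiency measured in tumor, liver and skin.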

[5] = Drug uptake in skin of SCID mouse xenografted with FaDu cells at 0.47 to 0.125 micromol/kg, iv pretreated with compound followed by light irradiation at a dose of 135 J/cm2 and 75 mW/cm2 and measured at 24 hrs by IVIS analysis; type: ADME, organism-based, Skin of body; conditions: in vivo, dose 0.47-0.125 µmol/kg; in short: as §3
[6] = Drug uptake in tumor of iv dosed SCID mouse xenografted with UMUC3 cells by fluorescence imaging analysis; conditions: in vivo
[7] = tested on: FaDu; test: Photodynamic antitumor activity against human FaDu cells xenografted in SCID mouse assessed as cure rate at 0.25 micromol/kg, iv pretreated with compound followed by light irradiation at a dose of 135 J/cm2 and 75 mW/cm2 measured after 60 days post dose relative to control; type: functional; conditions: dose 0.25 µmol/kg; time 60 day
In short: (§4)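 FaDu-bearing female SCID mice (5 per group per experiment) given iv PS at 0.47, 0.25 or 0.125 μmol/kg in Tween80/dextrose. Tumors irradiated 24 h post-injection at 665 nm, 135 J/cm², 75 mW/cm². Tumor growth measured daily for 60 days, with euthanasia above 400 mm³. Cure taken as tumor-free at day 60; survival analysed by log-rank test.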

[8] = Drug uptake in liver of SCID mouse xenografted with human UMUC3 cells at 0.125 micromol/kg, iv pretreated with compound followed by light irradiation at a dose of 135 J/cm2 and 75 mW/cm2 measured after 2 to 24 hrs by IVIS analysis; type: ADME, organism-based; conditions: in vivo, time 2-24 hrs, dose 0.125 µmol/kg
In short: (§5)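 Female SCID mice with UMUC3 flank/shoulder tumors, 3 per group. PS in 1% Tween80/5% dextrose given iv at 0.47, 0.25 or 0.125 μmol/kg. Whole-body fluorescence imaging by IVIS at several times after injection; average radiant efficiency measured in tumor, liver and skin.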

[9] = Drug uptake in human HNT1 cells at 3.2 uM incubated for 30 mins in serum free medium followed by […] in compound-free medium by inverted fluorescence microscopic analysis; type: ADME, cell-based; conditions: hnt1, 0.5 h; in short: as §2
[10] = Drug uptake in liver of iv dosed SCID mouse xenografted with UMUC3 cells by fluorescence imaging analysis; conditions: in vivo
[11] = Drug uptake in skin of SCID mouse xenografted with human UMUC3 cells at 0.25 micromol/kg, iv pretreated with compound followed by light irradiation at a dose of 135 J/cm2 and 75 mW/cm2 measured after 2 to 8 hrs by IVIS analysis; type: ADME, organism-based, Skin of body; conditions: in vivo, time 2-8 hrs, dose 0.25 µmol/kg; in short: as §5
[12] = tested on: UMUC3; test: Photosensitizing activity in human UMUC3 cells assessed as reduction in cell viability pretreated with compound for 24 hrs followed by light irradiation at 1 J/cm2 and measured after 48 hrs by MTT assay; type: functional, cell-based; conditions: UMUC3, light or radiation study
In short: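 Cells plated 0.01x10⁶ to 0.05x10⁶ cells/ml and allowed to adhere 24 h before photosensitizer was added, top dose 1600 nM with 2-fold serial dilutions. Plates received no light (0 J/cm²) or 1 J/cm² at 565 mW, 15 cm spot. After 48 h, MTT added for 3 h, formazan solubilized in DMSO and read at 570 nm; IC₅₀ fitted from dose-response.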

[13] = tested on: FaDu; test: Photodynamic antitumor activity against human FaDu cels xenografted in SCID mouse assessed as cure rate at 0.47 micromol/kg, iv pretreated with compound followed by light irradiation at a dose of 135 J/cm2 and 75 mW/cm2 and measured at 24 hrs post dose relative to control; type: functional; conditions: dose 0.47 µmol/kg; in short: as §4
[14] = Drug uptake in tumor of SCID mouse xenografted with human UMUC3 cells at 0.125 micromol/kg, iv pretreated with compound followed by light irradiation at a dose of 135 J/cm2 and 75 mW/cm2 measured after 2 to 24 hrs by IVIS analysis; type: ADME, organism-based, Neoplasm; conditions: in vivo, time 2-24 hrs, dose 0.125 µmol/kg; in short: as §5

Activity [2]: 9 FU
Drug uptake [3]: Active
Drug uptake [4]: Active
Drug uptake [5]: Active
Drug uptake [6]: Active
Drug uptake [8]: Active
Drug uptake [9]: Active
Drug uptake [10]: Active
Drug uptake [11]: Active
Drug uptake [14]: Active
Structure (SMILES): CCC1=C(C)c2cc3[nH]c(cc4nc(c5c6[nH]c(cc1n2)c(C)c6C(=O)C5)[C@@H](CCC(=O)OC)[C@@H]4C)c(C)c3C(C)OCc1cccc(C#Cc2cccc(Nc3ncnc4cc(OCCOC)c(OCCOC)cc34)c2)c1 (some centres undefined)
Activity [1]: Dose-dependent effect
Activity [7]: 80%
IC50 [12]: 59.4 nM
Activity [13]: 92%
